Assay outcomes deposited in PubChem BioAssay by several laboratories.
Sampled rows, rich in hits. Any-hit rate of the full collection: about 6.4%.
H69AR inhibit = blocks growth of human H69AR lung tumor cells | hit rate 6% among 85,000 | AID 598 | viability, % at 10 µM | H69AR lung tumor viability, ATP luminescence, 72 h; active compounds read low;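 active means viability at or below 40%; inactive means viability above 40%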;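 further: multidrug resistant small cell line overexpressing MRP-1 efflux transporter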
HUVEC inhibit = human endothelial cell proliferation inhibition | HUVEC proliferation, CellTiter-Glo luminescence, 72 h; active compounds read low | hit rate 1.1% among 86,000 | viability, % at 10 µM (by protocol);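 active means viability at or below 30%; inactive means viability above 30%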
Ecoli tolC = growth inhibitors of E. coli BW25113 tolC mutant; OD615; growth inhibition, % at 10 µM (by protocol); hit rate 2.2% among 65,000; AID 573;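 active means growth inhibition at or above a cutoff equal to the mean over every tested compound plus 3 SD, cut at about 60% in these data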;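 further: growth measured after 20 h incubation at 37 °C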
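Doses: one dose of 10 µM final / Material: E. coli BW25113 ΔtolC::kan, tolC deletion mutant strain / Buffer or medium: LB with kanamycin 50 µg/mL / Evaluation: percent growth inhibition / Detection: optical density read at 615 nm / Incubation: 37 °C, 20 h exposure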
Jurkat tox 60K = cytotoxic compounds reducing Jurkat cell viability; inhibition, % at 4 µM; AID 463; Jurkat E6.1 viability, ATP luminescence, 48 h; hit rate 1.2% among 56,000;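 active means inhibition above the mean inhibition of all tested compounds plus 3 SD, cut at about 28% in these data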
Lung fibro prol = blocks proliferation of human lung fibroblasts | LL 47 human lung fibroblast viability, ATP luminescence; active compounds read low | viability, % at 10 µM | hit rate 1.1% among 85,000;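 active means viability at or below 50% in the single dose screen; inactive means viability above 50%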;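 further: compound exposure lasted 72 h before the ATP readout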
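Material: human LL 47 lung fibroblast cells; quantity: 1,150 cells/well; medium: IMEM plus 15% FBS; doses: 0.1% DMSO in all compound wells; timing: overnight attachment after seeding, then 72 h compound exposure at 37 °C; detection: CellTiter-Glo luminescence; measure: % viability of median cell-only signal; controls: cell-only wells, no compound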
E coli WT exp = blocks growth of wild type E. coli BW25113 | OD600 absorbance | growth inhibition, % at 100 µM | hit rate 0.15% among 98,000;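 active means growth inhibition above about 50% at one test dose, limit read from the data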;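 further: growth measured after 20 h incubation at 37 °C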
Of the large screens only hits and unclear results are named; the others gave an inactive call.

CC(=O)CCS(=O)(=O)c1ccc(NC(C)=O)cc1	H69AR inhibit 0.2 (no result: Ecoli tolC, Jurkat tox 60K)
Cc1cccc(-c2cc3nc4c(c(N5CCOCC5)n3n2)CCCC4)c1	Ecoli tolC 84.7
C1CCN(c2nc(N3CCCCC3)nc(N3CCNCC3)n2)CC1	H69AR inhibit 0.4
FC(F)(F)c1cc(-c2ccco2)nc(NCc2ccco2)n1	none (no result: H69AR inhibit, HUVEC inhibit, Jurkat tox 60K, Lung fibro prol)
COc1ccccc1N1CCN(C(=O)Cc2cccs2)CC1	none
CC(C)C(=O)Nc1nc(-c2ccccc2)ns1	none (no result: Ecoli tolC, Jurkat tox 60K, E coli WT exp)
Cc1ccc(/C=C2/CCc3c([nH]c4ccccc34)C2=O)cc1	none (no result: H69AR inhibit, HUVEC inhibit, Ecoli tolC, Jurkat tox 60K, Lung fibro prol)
CCOC(=O)c1ccc(NCc2ccc(N(C)C)cc2)cc1	none
N#C/C(=C1/CCCCCN1)c1nnc2n1CCCCC2	none
CC(C)(C)NC(=O)C(c1ccc(F)cc1)N(Cc1ccco1)C(=O)Cn1nnc(-c2cccs2)n1 (centres undefined)	none (no result: Ecoli tolC, Jurkat tox 60K, E coli WT exp)
COc1cccc(NC(=O)C(OC(=O)/C=C/c2ccc3c(c2)OCO3)c2ccccc2)c1 (centres undefined)	none (no result: H69AR inhibit, HUVEC inhibit, Ecoli tolC, Jurkat tox 60K, Lung fibro prol)
CC1(C)CC(=O)c2cc(C(=O)N3CCCC(C)(C)C3)c(=O)n(-c3ccccc3)c2C1	none (no result: Jurkat tox 60K)
N/C(Cc1ccc(Cl)cc1)=N\OC(=O)c1cccc2ccccc12	H69AR inhibit -0.4, HUVEC inhibit 1.4 (no result: Ecoli tolC, Jurkat tox 60K)
CCOC(=O)c1c(C)oc2c1c1c(c3ccccc32)OCN(Cc2cccnc2)C1	H69AR inhibit 12
CCOC(=O)CN(C(=O)Cn1nnc(-c2ccc(OC)cc2)n1)C(C(=O)NC1CCCC1)c1ccc(F)cc1 (centres undefined)	none (no result: Ecoli tolC, Jurkat tox 60K, E coli WT exp)
Cc1cccc(-c2cc3nc4c(c(N5CCC6(CC5)OCCO6)n3n2)CCCC4)c1	H69AR inhibit 30.8 (no result: E coli WT exp)
Nc1ccc(Cc2nc3c(ccc4ccccc43)[nH]2)cc1	none (no result: H69AR inhibit, HUVEC inhibit, Ecoli tolC, Jurkat tox 60K, Lung fibro prol)
O=C1CCCN1c1ccc(S(=O)(=O)Nc2ccc3c(c2)OCCO3)cc1	Jurkat tox 60K 82 (no result: H69AR inhibit, HUVEC inhibit, Lung fibro prol)
CSc1nnc(-c2ccccc2)n1C	none
O=C(COc1ccccc1)Nc1ccc2c(c1)nc1n2CCOC1	none
COCCCNC(=O)c1sc2ncnc(N3CCc4ccccc4C3)c2c1C	H69AR inhibit 28 (no result: Ecoli tolC, Jurkat tox 60K, E coli WT exp)
CCCn1c(C)nc2c(c1=O)c1nc3ccccc3nc1n2CCC1=CCCCC1	H69AR inhibit 13
CCCCOc1ccc(C(C)NC(=O)C2CCCN(S(=O)(=O)CC)C2)cc1 (centres undefined)	none
CC(=O)Oc1cccc(/C=c2\sc3nc(-c4ccco4)nn3c2=O)c1	H69AR inhibit 10.5
Cc1[nH]c2ccccc2c1SCCNC(=O)c1ccc(Br)o1	none (no result: Ecoli tolC, Jurkat tox 60K, E coli WT exp)
CNc1nc2[nH]c(=O)c3c(c2s1)OC(N)=C(C#N)C3c1cccc(F)c1 (centres undefined)	none (no result: H69AR inhibit, HUVEC inhibit, Ecoli tolC, Jurkat tox 60K, Lung fibro prol)
Cc1cc(C)n(C(C[N+](=O)[O-])c2ccc(Cl)cc2)n1 (centres undefined)	E coli WT exp 100 (no result: H69AR inhibit, HUVEC inhibit, Ecoli tolC, Jurkat tox 60K, Lung fibro prol)
Cc1cc(Nc2ccccc2)nc(-c2ccccc2O)n1	Ecoli tolC 100 (no result: H69AR inhibit, HUVEC inhibit, Lung fibro prol)
COc1ccccc1OC(C)C(=O)Nc1nc(-c2ccc(S(=O)(=O)N3CCOCC3)cc2)cs1 (centres undefined)	none (no result: Ecoli tolC, Jurkat tox 60K)
Cc1ccccc1Cc1c(C)nc2c(C(=O)NCc3ccco3)cnn2c1C	H69AR inhibit 39.7
N/C(Cc1ccc(Cl)cc1)=N\OC(=O)c1ccc2ccccc2c1	H69AR inhibit 3.2, HUVEC inhibit 5.6 (no result: Ecoli tolC, Jurkat tox 60K)
N#CC1=C(N)Oc2n[nH]c(-c3cccs3)c2C1c1ccsc1 (centres undefined)	Ecoli tolC 98
CCC(Sc1nc2cc3c(cc2c(=O)n1Cc1ccco1)OCO3)C(=O)Nc1cccc(OC)c1 (centres undefined)	H69AR inhibit 11, HUVEC inhibit 4.1, Lung fibro prol 36 (no result: Jurkat tox 60K)
Cc1cccc(-n2nnnc2SC(C)C(=O)NCCC2=CCCCC2)c1 (centres undefined)	H69AR inhibit 35 (no result: Jurkat tox 60K)
c1ccc2c(c1)Cn1nnnc1-2	none
CCOc1ccc(NCc2nnc(SCC(=O)Nc3cc(C)on3)n2-c2ccccc2OC)cc1	H69AR inhibit 12
Cc1ccc(-c2nnn(CC(=O)N(Cc3cccs3)C(C(=O)NC3CCCC3)c3ccco3)n2)o1 (centres undefined)	none
CCCCN(CCCC)c1nc(OC)nc(-n2nnc(C(C)=O)c2C)n1	H69AR inhibit 37.4 (no result: Ecoli tolC, Jurkat tox 60K)
c1ccc2c(N3CCCC3)nc(-c3ccncc3)nc2c1	none
CCOc1ccc2nc(Nc3nc(CSc4nnnn4-c4ccccc4)cc(=O)[nH]3)nc(C)c2c1	H69AR inhibit 4.5 (no result: Ecoli tolC, Jurkat tox 60K)
COC(=O)C1=C(C(=O)OC)SC(=C2C(=S)C(C)(C)N(C(=O)CC(C)C)c3ccccc32)S1	H69AR inhibit 17.3 (no result: Ecoli tolC, Jurkat tox 60K)
COc1ccc(OC)c(-c2cc(C(=O)N3CCCc4ccccc43)no2)c1	Ecoli tolC 65.3
